Consider one compound from ChEMBL document CHEMBL1649213, “The arabinosyltransferase EmbC is inhibited by ethambutol in Mycobacterium tuberculosis” (2009).

Molecules are shown by their SMILES. Converted amounts (≈) assume the structure as drawn. The source made the active and inactive calls. The rule behind the calls is not given here.

Test [1] concerns Mycolicibacterium smegmatis. As to the kind of experiment: Antimicrobial activity against Mycobacterium smegmatis expressing EmbC D280G mutant gene after 48 hrs by agar proportion method. Type of test: functional.
For test [2], the system named is Mycolicibacterium smegmatis. As to the kind of experiment: Antimicrobial activity against Mycobacterium smegmatis expressing EmbC M286I mutant gene at 32 ug/ml. Type of test: functional, organism-based.
Test [3] deals with Mycolicibacterium smegmatis. As to the kind of experiment: Antimicrobial activity against Mycobacterium smegmatis expressing EmbC M286L mutant gene at 32 ug/ml after 48 hrs. Type of test: functional, organism-based.
In test [4] the test system is Mycolicibacterium smegmatis. Briefly: Antimicrobial activity against Mycobacterium smegmatis expressing EmbC M286V mutant gene at 32 ug/ml after 48 hrs. Type of test: functional, organism-based.
The subject of test [5] is Mycolicibacterium smegmatis. As to the kind of experiment: Antimicrobial activity against Mycobacterium smegmatis expressing EmbC D280G mutant gene at 32 ug/ml after 48 hrs. Format: functional, organism-based.
In test [6] the test system is Mycobacterium tuberculosis. As to the kind of experiment: Antimicrobial activity against Mycobacterium tuberculosis embA gene after 48 hrs by agar proportion method. Type of test: functional.
Test [7] relates to Mycobacterium tuberculosis. Briefly: Inhibition of Mycobacterium tuberculosis EmbC assessed as effect on LAM production at 1 ug/ml after 2 hrs by immunoblotting. The method in brief: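 M. tuberculosis grown in 7H9 plus 10% OADC with hygromycin 100 µg/ml, kanamycin 20 µg/ml and EMB 0 to 128 µg/ml for 14 days. Cells extracted in phenol-water (1:1) at 80°C for 2 h, then chloroform added. Aqueous phase run on denaturing, nonreducing acrylamide gels with periodic acid-Schiff staining or CS-35 anti-LAM immunoblot.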
Background: A western blot detects proteins with antibodies after separation by electrophoresis.

For test [8], the system named is T1, Probable arabinosyltransferase A (Mycobacterium smegmatis (strain ATCC 700084 / mc(2)155)), A0R612 [D280G].
T1 sequence (whole entry): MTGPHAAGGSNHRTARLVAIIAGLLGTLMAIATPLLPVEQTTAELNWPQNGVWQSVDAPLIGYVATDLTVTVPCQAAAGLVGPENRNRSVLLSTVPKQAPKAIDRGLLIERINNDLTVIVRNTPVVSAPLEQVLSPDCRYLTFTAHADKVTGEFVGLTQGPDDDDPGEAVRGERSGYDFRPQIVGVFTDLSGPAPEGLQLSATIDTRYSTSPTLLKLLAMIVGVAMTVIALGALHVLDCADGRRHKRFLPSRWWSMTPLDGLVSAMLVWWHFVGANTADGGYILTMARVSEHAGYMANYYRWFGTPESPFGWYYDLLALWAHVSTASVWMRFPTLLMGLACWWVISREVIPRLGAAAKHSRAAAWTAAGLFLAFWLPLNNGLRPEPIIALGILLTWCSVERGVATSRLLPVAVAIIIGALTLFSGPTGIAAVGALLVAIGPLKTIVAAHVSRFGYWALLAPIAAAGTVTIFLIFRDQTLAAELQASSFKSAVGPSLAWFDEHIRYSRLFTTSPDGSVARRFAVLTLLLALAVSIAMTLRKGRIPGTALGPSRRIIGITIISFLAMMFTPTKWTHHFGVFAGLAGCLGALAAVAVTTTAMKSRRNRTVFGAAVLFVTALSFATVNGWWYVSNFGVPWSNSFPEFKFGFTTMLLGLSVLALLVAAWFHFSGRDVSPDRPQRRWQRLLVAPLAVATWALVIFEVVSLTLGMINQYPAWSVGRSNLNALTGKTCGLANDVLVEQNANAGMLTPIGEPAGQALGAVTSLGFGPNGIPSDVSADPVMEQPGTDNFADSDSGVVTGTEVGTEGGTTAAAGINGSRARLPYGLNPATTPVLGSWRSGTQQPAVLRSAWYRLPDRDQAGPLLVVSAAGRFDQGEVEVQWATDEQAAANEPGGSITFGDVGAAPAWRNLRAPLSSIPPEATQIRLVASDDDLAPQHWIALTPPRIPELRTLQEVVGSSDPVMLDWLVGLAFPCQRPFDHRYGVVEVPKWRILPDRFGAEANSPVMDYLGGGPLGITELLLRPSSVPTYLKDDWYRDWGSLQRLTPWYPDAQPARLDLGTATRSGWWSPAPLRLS
As to the kind of experiment: Inhibition of Mycobacterium smegmatis EmbC D280G mutant assessed as effect on LAM production at 32ug/ml after 2 hrs by immunoblotting. As to conditions: Mycolicibacterium smegmatis.

The test system of test [9] is Mycobacterium tuberculosis. Briefly: Antimicrobial activity against Mycobacterium tuberculosis expressing EmbC gene after 48 hrs by agar proportion method. Type of test: functional.
Test [10] has as its system Mycobacterium tuberculosis. Briefly: Antimicrobial activity against Mycobacterium tuberculosis expressing EmbC gene after 48 hrs. Format: functional.
For test [11], the system named is Mycolicibacterium smegmatis. As to the kind of experiment: Antimicrobial activity against Mycobacterium smegmatis expressing EmbC gene after 48 hrs by agar proportion method. Format: functional, organism-based.
Test [12] deals with Mycolicibacterium smegmatis. Briefly: Antimicrobial activity against Mycobacterium smegmatis expressing EmbC M286I mutant gene after 48 hrs by agar proportion method. Type of test: functional.
The subject of test [13] is Mycolicibacterium smegmatis. As to the kind of experiment: Antimicrobial activity against Mycobacterium smegmatis expressing EmbC M286L mutant gene after 48 hrs by agar proportion method. Format: functional.
Test [14] deals with Mycolicibacterium smegmatis. Briefly: Antimicrobial activity against Mycobacterium smegmatis expressing EmbC M286V mutant gene after 48 hrs by agar proportion method. Type of test: functional.

Usually MIC stands for the lowest concentration found to suppress growth. Usually MIC90 stands for the lowest concentration that inhibits either 90% of growth or 90% of the strains tested, depending on the study. A lower MIC90 goes with greater potency. For `CC[C@@H](CO)NCCN[C@@H](CC)CO` [ETHAMBUTOL], the MIC in [1] turned out to be 64 µg/mL (≈ 313 µM); in test [6], 3 µg/mL (≈ 14.7 µM); in [10], 3 µg/mL (≈ 14.7 µM); in test [12] it was 32 µg/mL (≈ 157 µM); in [13] it was 64 µg/mL (≈ 313 µM); in [14], 32 µg/mL (≈ 157 µM). In addition, the outcome in test [2], in test [3], in [4] and in [5] was inactive. In addition, the inhibition result in test [7] and in test [8] was “Active” each time. The compound further displayed an MIC90 in test [9] of 1 µg/mL (≈ 4.89 µM). The MIC entry in test [11] was “inactive”.
